# Screening data from PubChem BioAssay.
# Shown are actives, neighbours in structure and some others; about 2.9% of the full set was active somewhere.
# CendR NRP1 mod = modulators of CendR peptide binding to human neuropilin-1; FAM-RPARPAR peptide binding to NRP-1, fluorescence polarization; O14786; 360,000 compounds, 0.85% hits; inhibition, % at 25 µM;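 active = inhibition or corrected inhibition above about 18%, plus a signal ratio from 0.5 to 1.5, limit read from the data, passing the limit was not always enough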
# Target sequence (O14786 whole entry, looked up): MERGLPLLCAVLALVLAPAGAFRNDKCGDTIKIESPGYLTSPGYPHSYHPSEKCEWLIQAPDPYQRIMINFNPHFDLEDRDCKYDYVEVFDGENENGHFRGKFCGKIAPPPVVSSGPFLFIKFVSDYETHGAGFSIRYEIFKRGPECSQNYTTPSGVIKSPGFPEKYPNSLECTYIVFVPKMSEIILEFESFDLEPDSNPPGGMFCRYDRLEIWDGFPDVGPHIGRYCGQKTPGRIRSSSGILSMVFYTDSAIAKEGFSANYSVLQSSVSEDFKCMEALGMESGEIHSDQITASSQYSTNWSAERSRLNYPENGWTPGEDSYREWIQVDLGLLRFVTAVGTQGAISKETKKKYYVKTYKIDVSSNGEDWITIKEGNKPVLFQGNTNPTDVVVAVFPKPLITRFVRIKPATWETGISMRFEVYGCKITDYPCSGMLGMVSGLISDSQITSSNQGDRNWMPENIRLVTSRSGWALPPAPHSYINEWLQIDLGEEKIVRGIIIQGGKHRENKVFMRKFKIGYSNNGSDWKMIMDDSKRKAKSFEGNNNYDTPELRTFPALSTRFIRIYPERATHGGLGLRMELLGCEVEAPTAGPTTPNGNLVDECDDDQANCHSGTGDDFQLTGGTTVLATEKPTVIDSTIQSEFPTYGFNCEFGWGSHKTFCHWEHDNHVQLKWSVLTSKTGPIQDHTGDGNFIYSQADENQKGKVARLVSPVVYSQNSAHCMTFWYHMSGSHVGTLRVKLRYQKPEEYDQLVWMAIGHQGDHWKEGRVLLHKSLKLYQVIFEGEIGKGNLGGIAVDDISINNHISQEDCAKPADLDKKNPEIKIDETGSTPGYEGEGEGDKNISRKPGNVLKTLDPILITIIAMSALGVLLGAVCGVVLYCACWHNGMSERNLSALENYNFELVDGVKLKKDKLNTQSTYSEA
# proKLK7 act = activators of human kallikrein-7 zymogen; P49862; purified proKLK7, EDANS-DABCYL substrate fluorescence; 100% is mature enzyme control, 0% vehicle; activation, % at 7 µM; 370,000 compounds, 0.9% hits;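 active = activation above the mean of all tested compounds plus 3 SD, computed per campaign excluding outliers beyond control limits, cut at about 13% in these data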
# DDE Tn6 FP inh = inhibitors of Tn6 peptide binding to human fibrin DD(E) | 370,000 compounds, 0.21% hits | inhibition, % at 8.3 µM | P02675 | Fibrin DD(E) TRITC-Tn6 fluorescence polarization displacement;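 active = inhibition above a per-campaign cutoff: mean of compounds within control limits plus 3 SD, cut at about 15% in these data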
# DDE Tn7 FP inh = DD(E)-Tn7 binding inhibition, primary FP screen. inhibition, % at 8.3 µM. P02675. AID 720508. 370,000 compounds, 0.13% hits. FP displacement of FITC-Tn7 peptide from fibrin DD(E); 0% = median of compound wells per plate;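 active = inhibition above the mean of compounds falling within the control limits plus 3 SD of them, cut at about 14% in these data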
#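 system = human fibrin DD(E) protein | quantity = DD(E) 2 µM final | medium = Tris/NaCl/CaCl2 buffer, pH 7.8 | also added = labelled Tn7 tracer, 0.1 µM | compound dosing = single point at 8.3 µM | timing = compound with protein 10 min, then 3 h after probe, room temperature | signal = FP measurement | benchmarks = Aha-Tn7 high control | repeats = one replicate per compound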
# CRFBP-R2 agonist = CRF-BP/CRF-R2 complex agonism. activation, % at 13.2 µM. 350,000 compounds, 0.46% hits. HEK293 CRF-R2/CRF-BP, calcium dye fluorescence (FLIPR); percent of saturating CRF peptide response;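 active = activation of at least 50%, plus an integration ratio under a set limit after plate pattern correction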
# CRFR2-BP antag = blocks CRF-induced signaling of the CRF-BP/CRF-R2 complex; HEK293 CRF-R2/CRF-BP, CRF-induced calcium fluorescence; inhibition, % at 11.8 µM; 350,000 compounds, 0.59% hits;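 active = inhibition of the ligand-induced calcium signal above about 50% at the single tested concentration, limit read from the data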
# Hits are given with their value; – = inactive; · = no result given.
SMILES,CendR NRP1 mod,proKLK7 act,DDE Tn6 FP inh,DDE Tn7 FP inh,CRFBP-R2 agonist,CRFR2-BP antag
C=CCOc1ccc(/C=C2\SC(=S)N(NS(=O)(=O)c3ccccc3)C2=O)cc1,–,–,–,–,–,52.7
COC(=O)[C@]12C[C@H](CC(=O)NCCCN3CCCC3=O)C(=O)N(Cc3ccc(Cl)cc3Cl)C1=C[C@H](C(C)C)O[C@@H]2C1CC1,·,–,–,–,·,·
CN(C)c1ccc(Cl)cc1N,28,–,–,–,–,–
Cc1sc2ncnc(OCC(=O)NC(C)C)c2c1C,–,–,–,–,–,89.6
CCCC(=O)OC[C@H]1CN(C2CCCC2)S(=O)(=O)c2c(Oc3ccc(F)cc3OC)cccc2O1,·,–,–,–,·,·
O=C1CCC2(CCC(c3ccccc3)CC2)N1CCO (stereo not drawn),·,–,–,–,·,·
Cc1ccccc1NC(=O)O[C@H]1CC[C@@]23CCCN2C(=O)CCC[C@H]3[C@H]1C,·,·,–,–,·,·
Cc1ccc(NS(=O)(=O)c2cccc3nsnc23)cc1,–,–,–,–,–,75.2
Cc1ccc(CN2CCN(/N=C/C(Br)=C\c3ccccc3)CC2)cc1,–,–,–,–,129.0,–
Cn1c(N)c(C(=O)COC(=O)C2(c3ccccc3F)CCCC2)c(=O)n(C)c1=O,32.0,–,–,–,–,–
CN1CC=C2C(C#N)=C(N)C(C#N)(C#N)[C@H](c3cccs3)[C@H]2C1,–,·,·,·,53,–
CCN(CCn1cccn1)C(=O)CCc1nnc(-c2ccccc2)o1,–,–,–,–,–,–
CN(C(=O)CNC(=O)c1ccccc1OCC(=O)Nc1ccc(I)cc1)c1ccccc1,·,–,–,–,·,·
N#C/C(=C\C=C\c1ccccc1)c1nc(-c2ccc3c(c2)OCO3)cs1,–,–,–,–,64.9,–
COc1ccc(C2CC(O)(c3ccccc3)Oc3cc(OC)ccc32)cc1 (stereo not drawn),26,–,–,–,–,–
CN1CCC(=NNC(=O)c2ccco2)CC1,36.0,–,–,–,–,–
Cc1cc(C(=O)N2CCN(c3ccc([N+](=O)[O-])cc3)CC2)c(C)o1,–,–,–,–,–,–
CCN(CC)c1nc(N2CCN(CCO)CC2)nc2ccccc12,–,–,–,–,–,–
O=C(CN1c2cccc3cccc(c23)S1(=O)=O)Nc1ccccc1,–,–,–,–,–,–
CCOc1ccc(NS(=O)(=O)c2cc(Cl)ccc2OC)cc1,22,–,–,–,–,–
COc1ccccc1C(=O)Nc1onc(C)c1C#N,20,–,–,–,–,–
O=C(/C=C/c1ccc2ccccc2n1)N1CCN(c2ccccc2)CC1,–,–,–,–,–,75
O=C(COC(=O)c1ccccc1F)Nc1ccc2c(c1)OCCO2,–,–,–,–,–,–
COc1ccc(Oc2coc3cc(OC(=O)/C=C/c4ccccc4)ccc3c2=O)cc1,–,–,–,–,–,–
CCOC(=O)/C(=C\C=C1/Sc2ccccc2N1CC)C(C)=O,–,–,–,–,313,–
SMILES,CendR NRP1 mod,proKLK7 act,DDE Tn6 FP inh,DDE Tn7 FP inh,CRFBP-R2 agonist,CRFR2-BP antag
O=C(NCCc1ccccc1)OCc1cn(Cc2ccccc2C(F)(F)F)nn1,·,–,–,–,·,·
Cc1cccc(Nc2nnc(SCC(=O)Nc3cccc(S(=O)(=O)N4CCCCC4)c3)s2)c1,–,–,–,–,–,–
O=S1(=O)c2c(cccc2N2CCSCC2)Oc2ccccc2CN1Cc1cn(Cc2cccc(C(F)(F)F)c2)nn1,·,–,–,–,·,·
CCCn1cc(S(=O)(=O)c2ccccc2)c(=O)c2cc(OCC)ccc21,–,–,–,–,–,74.6
COC(=O)c1ccsc1NS(C)(=O)=O,·,–,–,–,·,·
CCOC(=O)N1CCN(C(=O)C[C@@H]2C(=O)N3CCCC4=C3[C@@]2(C(=O)OCC)CCC4)CC1,·,–,–,–,·,·
O=C(OC12CCCN(C1)/C(=C/c1cccc(Cl)c1)C2)c1cccc(F)c1 (stereo not drawn),·,–,–,–,·,·
COc1ccc(C(=O)c2cnc(/N=C/N(C)C)s2)cc1,31.5,–,–,–,–,–
Cc1ccccc1C(=O)Nc1ccc2c(C#N)c3nc4ccccc4nc3n2c1,–,–,–,–,83.5,–
Cc1cc(F)ccc1S(=O)(=O)NCC1CC2CCC1C2 (stereo not drawn),–,–,–,–,87.5,–
Cc1ccsc1S(=O)(=O)n1c(CN2CCOCC2)nc2ccccc21,·,–,–,–,·,·
CC1OC(OC2C(Oc3c(-c4ccc(O)cc4)oc4cc(O)cc(O)c4c3=O)OC(COC3O[C@@H](C)[C@H](O)[C@@H](O)C3O)C(O)C2O)C(O)C(O)C1O (stereo partly drawn),–,–,–,–,–,–
O=C(O)C1CCCCC1C(=O)Nc1cccc(Cl)c1Cl (stereo not drawn),–,–,–,–,–,–
C=CCN(Cc1ccc2c(c1)OCO2)C(C#CCCCC)C(C)C (stereo not drawn),·,·,–,–,·,·
CC(C)CCn1c(N2CCCC2)nc2c1c(=O)[nH]c(=O)n2C,24,–,–,–,–,–
CCOC(=O)C1=C(CSc2nc(-c3ccccc3)ccc2C#N)OC(N)=C(C#N)C1c1ccc(OC)cc1 (stereo not drawn),–,–,–,–,50,–
C=CCn1c(COc2ccc(C)cc2)nnc1SCc1ccc([N+](=O)[O-])cc1,·,–,–,–,·,·
CCOC(=O)CC[C@@H]1CC[C@]2(CCCN(C(=O)C3CCCC3)C2)O1,·,–,–,–,·,·
O=c1cc(C(F)(F)F)[nH]c2c(C(F)(F)F)cccc12,–,·,·,·,54,–
NC(=O)[C@H]1CC2(CC(c3cccc(NC(=O)CC(c4ccccc4)c4ccccc4)c3)=NO2)CN1C(=O)C(c1ccccc1)c1ccccc1 (stereo partly drawn),30.3,–,–,–,–,–
N#Cc1cccc(NC(=O)Nc2cccs2)c1,–,–,–,–,–,108
N#C/C(=C\c1ccc(N2CCCCC2)o1)C(=O)Nc1cccc(Br)c1,–,–,–,–,312.1,–
C[C@H](NC(=O)c1nc[nH]c1C(=O)NCc1ccccc1)c1ccccc1,–,–,–,–,–,–
